# Data: ChEMBL document CHEMBL1165950, “Design and synthesis of new potent anticancer pyrazoles with high FLT3 kinase inhibitory selectivity” (Bioorg Med Chem, 2010)
# Tests used:
# Assay type in all cases: functional
# TK-10 = assay: Growth inhibition of human TK10 cells after 48 hrs by sulforhodamine B assay; conditions: TK-10, 48 h; for CC50: read-out: LC50 (the source's name)
# How it was run: (§1)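 NCI 60-cell screen, five-dose mode. Cells grown in RPMI 1640 with 5% FBS and 2 mM L-glutamine and plated at 5000-40,000 cells/well according to doubling time. After 24 h preincubation, a Tz plate was TCA-fixed. Five concentrations (10-fold or 1/2 log dilutions) were applied for 48 h at 37 °C. SRB staining read at 515 nm. IC50 taken from [(Ti-Tz)/(C-Tz)]×100 = 50.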
# HCT-15 = assay: Cytotoxicity against human HCT15 cells assessed as cell growth at 0.01 uM after 48 hrs by sulforhodamine B assay; conditions: HCT-15, 48 h, read-out: Activity
# MOLT-4 = assay: Cytotoxicity against human MOLT4 cells assessed as cell growth at 10 uM after 48 hrs by sulforhodamine B assay; conditions: MOLT-4, 48 h, read-out: Activity
# U-251 [1] = assay: Cytotoxicity against human U251 cells assessed as cell growth at 10 uM; conditions: read-out: Activity
# How it was run: (§2)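 NCI-60 screen: cells grown in RPMI 1640 with 5% FBS and 2 mM L-glutamine, plated at 5000–40,000 cells/well according to doubling time, and preincubated 24 h at 37 °C, 5% CO2. The single 10 µM dose (DMSO stock) was added, then incubated 48 h. Cells were TCA-fixed and stained with 0.4% SRB, read at 515 nm, and growth % calculated against time-zero and control plates.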
# LOX IMVI [2] = assay: Cytotoxicity against human LOXIMVI cells assessed as cell growth at 0.001 uM after 48 hrs by sulforhodamine B assay; conditions: read-out: Activity
# A549 = assay: Cytotoxicity against human A549 cells assessed as cell growth at 0.001 uM after 48 hrs by sulforhodamine B assay; conditions: A549, 48 h, read-out: Activity
# How it was run: (§3)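 NCI-60 five-dose screen. Cells were grown in RPMI 1640 with 5% FBS and 2 mM L-glutamine, plated at 5000–40,000 cells/well and preincubated for 24 h. Time-zero plates were TCA-fixed. DMSO-solubilized drug was added at five concentrations (10-fold or ½-log serial dilutions) for 48 h at 37 °C, 5% CO2. Cells were TCA-fixed, stained with 0.4% SRB and read at 515 nm. Percent growth used time-zero, control and test absorbances.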
# 786-0 = assay: Cytotoxicity against human 786-0 cells assessed as cell growth at 0.01 uM after 48 hrs by sulforhodamine B assay; conditions: 786-0, 48 h, read-out: Activity; how it was run: as §3
# U-251 [3] = assay: Growth inhibition of human U251 cells after 48 hrs by sulforhodamine B assay; conditions: U-251, 48 h; for CC50: read-out: LC50 (the source's name); how it was run: as §1
# M14 = assay: Cytotoxicity against human M14 cells assessed as cell growth at 100 nM after 48 hrs by sulforhodamine B assay; conditions: M14, 48 h, read-out: Activity
# LOX IMVI [4] = assay: Cytotoxicity against human LOXIMVI cells assessed as cell growth at 10 uM after 48 hrs by sulforhodamine B assay; conditions: read-out: Activity
# MDA-MB-435 = assay: Cytotoxicity against human MDA-MB-435 cells assessed as cell growth at 0.001 uM after 48 hrs by sulforhodamine B assay; conditions: MDA-MB-435, 48 h, read-out: Activity
# SR = assay: Cytotoxicity against human SR cells assessed as cell growth at 10 uM after 48 hrs by sulforhodamine B assay; conditions: read-out: Activity
# SF-539 [5] = assay: Cytotoxicity against human SF539 cells assessed as cell growth at 1 uM after 48 hrs by sulforhodamine B assay; conditions: SF-539, 48 h, read-out: Activity
# NCI-H322M [6] = assay: Cytotoxicity against human NCI-H322M cells assessed as cell growth at 1 uM after 48 hrs by sulforhodamine B assay; conditions: read-out: Activity
# MDA-MB-468 = assay: Cytotoxicity against human MDA-MB-468 cells assessed as cell growth at 10 uM after 48 hrs by sulforhodamine B assay; conditions: MDA-MB-468, 48 h, read-out: Activity
# CCRF-CEM = assay: Cytotoxicity against human CCRF-CEM cells assessed as cell growth at 1 uM after 48 hrs by sulforhodamine B assay; conditions: read-out: Activity; how it was run: as §3
# SNB-19 [7] = assay: Growth inhibition of human SNB19 cells after 48 hrs by sulforhodamine B assay; conditions: SNB-19, 48 h; for CC50: read-out: LC50 (the source's name); how it was run: as §1
# CAKI-1 = assay: Cytotoxicity against human Caki1 cells assessed as cell growth at 0.01 uM after 48 hrs by sulforhodamine B assay; conditions: CAKI-1, 48 h, read-out: Activity
# NCI-H322M [8] = assay: Cytotoxicity against human NCI-H322M cells assessed as cell growth at 0.001 uM after 48 hrs by sulforhodamine B assay; conditions: read-out: Activity
# BT-549 = assay: Growth inhibition of human BT549 cells after 48 hrs by sulforhodamine B assay; conditions: BT-549, 48 h; for CC50: read-out: LC50 (the source's name)
# How it was run: (§4)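 NCI five-dose SRB assay in RPMI 1640 with 5% FBS and 2 mM L-glutamine. Cells were preincubated 24 h, then exposed 48 h at 37 °C to five concentrations (10-fold or half-log serial dilutions from DMSO stocks). TCA fixation, SRB staining, and absorbance at 515 nm followed. IC50 was taken where [(Ti−Tz)/(C−Tz)]×100 = 50, with Tz as time-zero cell density.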
# OVCAR-5 = assay: Cytotoxicity against human OVCAR5 cells assessed as cell growth at 10 uM after 48 hrs by sulforhodamine B assay; conditions: OVCAR-5, 48 h, read-out: Activity
# OVCAR-4 = assay: Growth inhibition of human OVCAR4 cells after 48 hrs by sulforhodamine B assay; conditions: OVCAR-4, 48 h; for CC50: read-out: LC50 (the source's name); how it was run: as §1
# COLO 205 = assay: Growth inhibition of human COLO205 cells after 48 hrs by sulforhodamine B assay; conditions: COLO 205, 48 h; for CC50: read-out: LC50 (the source's name); how it was run: as §4
# T47D = assay: Cytotoxicity against human T47D cells assessed as cell growth at 0.001 uM after 48 hrs by sulforhodamine B assay; conditions: read-out: Activity
# HT-29 = assay: Cytotoxicity against human HT-29 cells assessed as cell growth at 10 uM after 48 hrs by sulforhodamine B assay; conditions: HT-29, 48 h, read-out: Activity
# SF-539 [9] = assay: Growth inhibition of human SF539 cells after 48 hrs by sulforhodamine B assay; conditions: SF-539, 48 h; for CC50: read-out: LC50 (the source's name); how it was run: as §1
# Malme-3M = assay: Growth inhibition of human MALME-3M cells after 48 hrs by sulforhodamine B assay; conditions: for CC50: read-out: LC50 (the source's name); how it was run: as §1
# SNB-19 [10] = assay: Cytotoxicity against human SNB19 cells assessed as cell growth at 0.001 uM after 48 hrs by sulforhodamine B assay; conditions: SNB-19, 48 h, read-out: Activity
# SF-268 = assay: Cytotoxicity against human SF268 cells assessed as cell growth at 10 uM; conditions: read-out: Activity; how it was run: as §2
smiles,measurement,setting,value
COc1cc(C)cc(-c2c(-c3ccnc(-c4ccc(C(C)=O)cc4)c3)cnn2CC#N)c1,TGI,TK-10,> 100 µM
same,CC50,TK-10,> 100 µM
same,growth at 0.01 µM,HCT-15,95%
same,growth at 10 µM,MOLT-4,14%
same,growth at 10 µM,U-251 [1],84.7%
same,growth at 0.001 µM,LOX IMVI [2],101%
same,growth at 0.001 µM,A549,95%
same,growth at 0.01 µM,786-0,98%
same,GI50,U-251 [3],2.89 µM
same,TGI,U-251 [3],> 100 µM
same,CC50,U-251 [3],> 100 µM
same,growth at 0.1 µM,M14,79%
same,growth at 10 µM,LOX IMVI [4],21%
same,growth at 0.001 µM,MDA-MB-435,100%
same,growth at 10 µM,SR,28%
same,growth at 1 µM,SF-539 [5],-45%
same,growth at 1 µM,NCI-H322M [6],69%
same,growth at 10 µM,MDA-MB-468,-55%
same,growth at 1 µM,CCRF-CEM,12%
same,GI50,SNB-19 [7],> 100 µM
same,TGI,SNB-19 [7],> 100 µM
same,CC50,SNB-19 [7],> 100 µM
same,growth at 0.01 µM,CAKI-1,97%
same,growth at 0.001 µM,NCI-H322M [8],102%
same,GI50,BT-549,3.12 µM
same,TGI,BT-549,> 100 µM
same,CC50,BT-549,> 100 µM
same,growth at 10 µM,OVCAR-5,72%
same,GI50,OVCAR-4,5.13 µM
same,TGI,OVCAR-4,> 100 µM
same,CC50,OVCAR-4,> 100 µM
same,GI50,COLO 205,1.95 µM
same,TGI,COLO 205,3.7 µM
same,CC50,COLO 205,7.02 µM
same,growth at 0.001 µM,T47D,93%
same,growth at 10 µM,HT-29,6%
same,GI50,SF-539 [9],2.02 µM
same,TGI,SF-539 [9],4.66 µM
same,CC50,SF-539 [9],> 100 µM
same,GI50,Malme-3M,5.82 µM
same,TGI,Malme-3M,> 100 µM
same,CC50,Malme-3M,> 100 µM
same,growth at 0.001 µM,SNB-19 [10],102%
same,growth at 10 µM,SF-268,90.5%
Cc1cc(O)cc(-c2nn(CC#N)cc2-c2ccnc(-c3ccc(Oc4ccccc4)cc3)c2)c1,GI50,TK-10,4.25 µM
same,TGI,TK-10,15.1 µM
same,CC50,TK-10,43.6 µM
same,growth at 0.01 µM,HCT-15,96%
same,growth at 10 µM,MOLT-4,-21%
same,growth at 10 µM,U-251 [1],47.5%
same,growth at 0.001 µM,LOX IMVI [2],100%
same,growth at 0.001 µM,A549,96%
same,growth at 0.01 µM,786-0,95%
same,GI50,U-251 [3],1.61 µM
same,TGI,U-251 [3],2.99 µM
same,CC50,U-251 [3],5.56 µM
same,growth at 0.1 µM,M14,94%
same,growth at 10 µM,LOX IMVI [4],-86%
same,growth at 0.001 µM,MDA-MB-435,103%
same,growth at 10 µM,SR,-12%
same,growth at 1 µM,SF-539 [5],13%
same,growth at 1 µM,NCI-H322M [6],35%
same,growth at 10 µM,MDA-MB-468,-88%
same,growth at 1 µM,CCRF-CEM,6%
same,GI50,SNB-19 [7],1.07 µM
same,TGI,SNB-19 [7],23.4 µM
same,CC50,SNB-19 [7],51.1 µM
same,growth at 0.01 µM,CAKI-1,90%
same,growth at 0.001 µM,NCI-H322M [8],94%
same,GI50,BT-549,2.66 µM
same,TGI,BT-549,11.2 µM
same,CC50,BT-549,43.1 µM
same,growth at 10 µM,OVCAR-5,-89%
same,GI50,OVCAR-4,4.56 µM
same,TGI,OVCAR-4,16 µM
same,CC50,OVCAR-4,48.6 µM
same,GI50,COLO 205,1.8 µM
same,TGI,COLO 205,3.26 µM
same,CC50,COLO 205,5.9 µM
same,growth at 0.001 µM,T47D,95%
same,growth at 10 µM,HT-29,-89%
same,GI50,SF-539 [9],3.38 µM
same,TGI,SF-539 [9],13.5 µM
same,CC50,SF-539 [9],44 µM
same,GI50,Malme-3M,1.81 µM
same,TGI,Malme-3M,3.58 µM
same,CC50,Malme-3M,7.12 µM
same,growth at 0.001 µM,SNB-19 [10],101%
same,growth at 10 µM,SF-268,71.8%
